STAT1 blocker: STAT1 signaling inhibitors, primary screen, cell-based, HTS, luciferase reporter. NIH 3T3 STAT1-luciferase reporter, IFN-gamma, luminescence. inhibition, % at 5.5 µM. 200,000 compounds, 0.35% hits. AID 920, 2007;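 active = inhibition above a set limit, the mean inhibition across all tested compounds plus 3 SD, cut at about 34% in these data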;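 note: 0% = IFN-gamma with DMSO and 100% = IFN-gamma with 300 µM nifuroxazide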
STAT3 activator: IL-6 driven STAT3 reporter potentiators, primary screen, U3A cells, luciferase, luminescence, MLSCN library; IL-6 STAT3-luciferase reporter; 100% = signal with IL-6 EC80 alone; activation (% of control), % at 5.6 µM; 190,000 compounds, 0.91% hits; AID 871, 2007;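 active = activation above the screen-wide mean of compound activation plus 3 SD, cut at about 130% in these data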;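 note: 0% = background luminescence of wells with medium and substrate only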
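Material: STAT3-luciferase reporter U3A cells; Probe or stimulus: IL-6 (33 ng/mL); Incubation: compound pre-incubation 1 h before IL-6, then 6 h stimulation at 37 °C; Technique: luminescence from STAT3-driven luciferase reporter; Evaluation: % activation versus median of IL-6-stimulated wells; Controls: IL-6-only high control.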
STAT3 inh-1: IL-6 driven STAT3 reporter inhibitors, primary screen, U3A cells, luciferase, luminescence, MLSCN library; inhibition, % at 5.5 µM; 190,000 compounds, 0.89% hits; IL-6 STAT3-luciferase reporter; host cell line lacks STAT1;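 active = inhibition above the mean inhibition across all screened compounds plus 3 SD, cut at about 44% in these data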;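 note: 0% = DMSO only wells and 100% = 100 µM nifuroxazide control wells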
STAT1 act: STAT1 signaling activators, primary screen, cell-based, HTS, luciferase reporter; NIH 3T3 STAT1-luciferase reporter, IFN-gamma, luminescence; 100% = IFN-gamma alone, no compound; activation (% of control), % at 5.5 µM; 200,000 compounds, 2.6% hits; AID 932, 2007;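 active = activation above the screen-wide mean activation plus 3 SD, cut at about 130% in these data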;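 note: raw ratio to IFN-gamma control signal so 100% means no change and 0% no light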
APP 5'UTR act: activators of APP 5'UTR luciferase reporter, primary screen, SH-SY5Y cells | SH-SY5Y APP 5'UTR luciferase reporter, luminescence; zero percent = DMSO vehicle wells | activation, % at 2 µM | 190,000 compounds, 1% hits;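 active = activation above a set limit, based on mean plus 3 SD of controls, cut at about 140% in these data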
NF-kB expr up: activators of NF-kB expression in neurons, primary screen, cell-based, HTS | 190,000 compounds, 1.6% hits | human neuronal cells, NF-kB reporter expression; active compounds read high | fold change at 12.5 µM | AID 1239, 2008; in the data active = fold change above about 3.3
STAT3 inh-2: STAT3 reporter inhibitors, retest of hits, confirmation, U3A cells, luciferase, luminescence | 1,200 compounds, 45% hits | AID 1265, 2008 | shares compounds with STAT3 inh-1 | IL-6 STAT3 luciferase reporter; cell line lacks STAT1 | inhibition, % at 5.7 µM;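 active = inhibition above the hit cutoff computed for the primary STAT3 screen, cut at about 44% in these data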;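 note: 0% = IL-6 plus DMSO and 100% = IL-6 plus nifuroxazide control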
NFkB inh 2: NF-kB reporter inhibitors in human cells, confirmation, counter-screen for STAT3 inhibitor project, cell-based, HEK293T, luciferase, TNF-alpha stimulus | shares compounds with STAT3 inh-1 | TNF-alpha induced | inhibition, % at 5.7 µM | 1,200 compounds, 36% hits | AID 1308, 2008;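 active = inhibition above the mean of solvent-only control wells plus 3 SD, cutoff set per campaign, cut at about 13% in these data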;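 note: 0% = TNF-alpha with DMSO and 100% = TNF-alpha with MG high control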
STAT1 inh 2: STAT1 reporter inhibitors, IFN-gamma induced, confirmation, counter-screen for STAT3 inhibitor project, cell-based, NIH 3T3, luciferase luminescence | shares compounds with STAT3 inh-1 | NIH 3T3 STAT1-luciferase reporter | inhibition, % at 5.7 µM | 1,200 compounds, 27% hits | AID 1317, 2008;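 active = inhibition above the mean plus 3 SD of solvent-only control wells, limit set per screening run, cut at about 16% in these data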;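 note: 0% = DMSO with IFN-gamma and 100% = nifuroxazide control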
* = called active by the depositor; · = no result given. Most compounds without a hit are left out; they make up all but 5.1% or so of the library.

SMILES | STAT1 blocker | STAT3 activator | STAT3 inh-1 | STAT1 act | APP 5'UTR act | NF-kB expr up | STAT3 inh-2 | NFkB inh 2 | STAT1 inh 2
COc1cccc(CNc2ccc([N+](=O)[O-])cc2Cl)c1O | -1.6 | 89.2 | 14.7 | 100.4 | 6.0 | 1.4 | · | · | ·
Cn1c(=O)oc2cc(S(=O)(=O)N3CCCC(C(=O)N4CC=C(c5ccccc5)CC4)C3)ccc21 (stereo not given) | 23.1 | 57.6 | 56.5* | 79.1 | -10.0 | 0.55 | 44.3* | 6.5 | 11.8
CCc1ccc(-c2nc(-c3ccncc3)no2)cc1 | -17.9 | 57.5 | 57.0* | 116.4 | 167.8* | 3.4* | 29.1 | -14.0 | -99.3
O=C(Nc1cccnc1)c1ccc(CN2CCc3ccccc3C2)cc1 | 0.8 | 64.0 | 47.0* | 99.2 | 13.9 | 0.87 | 37.3 | 9.0 | 4.1
Cc1ccc(C(=O)Nc2ccnc(-c3cccnc3)n2)cc1 | -23.2 | 88.8 | 14.6 | 120.0 | 21.1 | 1.44 | · | · | ·
O=C(c1ccc(CNS(=O)(=O)c2ccccc2)cc1)N1CCN(Cc2ccccc2)CC1 | 3.4 | 66.4 | 44.4* | 96.9 | 14.0 | 0.88 | 27.6 | 5.5 | -16.2
Cc1ccc(C)c(N=Nc2ccc(O)c3ncccc23)c1 | 17.2 | 63.0 | 46.0* | 83.1 | -33.2 | 0.56 | -22.6 | -21.5 | -41.0
Cc1ccc(N2C(S)=C(C#N)C(=O)NC2c2cccs2)cc1 (stereo not given) | -9.5 | 106.5 | -5.1 | 108.5 | 13.1 | 0.81 | · | · | ·
COc1ccc(C2C(C#N)=C(N)N3C(=C2C#N)Sc2ccccc23)cc1 (stereo not given) | -1.5 | 105.0 | 0.8 | 102.6 | 4.6 | 1.14 | · | · | ·
O=C(N/N=C/c1ccc2ncccc2c1)c1ccco1 | 28.1 | 46.8 | 67.4* | 71.9 | 116.0 | 1.1 | 32.1 | 7.7 | -41.9
Cn1cnc2cc(NCc3cccs3)ccc21 | -14.2 | 100.0 | 3.5 | 112.0 | 12.9 | 1.9 | · | · | ·
CCOC(=O)/C(=N/Nc1ccc(OC)cc1)Sc1nnc(CCc2ccccc2)n1-c1ccccc1 | -5.2 | 104.8 | -5.5 | 104.6 | -20.1 | 1.23 | · | · | ·
O=C(CSc1nnc(-c2c[nH]c3ccccc23)o1)N1c2ccccc2CCc2ccccc21 | 1.3 | 63.2 | 48.6* | 98.8 | 1.5 | 0.48 | 29.4 | 1.3 | 1.9
CCN(CC)S(=O)(=O)c1ccc(C)c(N=C=S)c1 | 0.5 | 99.7 | 6.2 | 99.5 | 29.3 | 0.95 | · | · | ·
COc1cc(NC(=O)Cc2nn(C)c(=O)c3ccccc23)cc(OC)c1 | 20.6 | 62.2 | 47.7* | 81.1 | -3.1 | 0.66 | 34.8 | 6.9 | 17.4*
Cc1ccc2c(C)nc(Nc3nc(CSc4nc5ccccc5[nH]4)cc(=O)[nH]3)nc2c1 | 7.2 | 62.6 | 53.0* | 93.6 | 4.0 | 0.39 | 45.4* | 0.7 | 2.4
CCOC(=O)C(=O)N=Nc1c(O)n(C)c2ccccc12 | -11.3 | 94.3 | 11.8 | 109.1 | 2.9 | 1.27 | · | · | ·
CCCn1c(CN(C)Cc2ccccc2)nc2c1c(=O)n(C)c(=O)n2C | 20.1 | 64.1 | 46.0* | 81.5 | 7.3 | 0.66 | 28.5 | 4.4 | 14.3
CC1Cc2nc(SCC(=O)Nc3nc4ccccc4s3)n(C)c(=O)c2S1 (stereo not given) | 9.7 | 91.4 | 18.6 | 91.2 | 1.4 | 0.53 | · | · | ·
CCOc1ccccc1OCCn1ncc2ccc(OC)c(OC)c2c1=O | -2.2 | 100.9 | 2.9 | 102.0 | 5.6 | 1.17 | · | · | ·
COCCCNC(=O)c1ccc(CN2CCc3ccccc3C2)cc1 | 0.6 | 97.7 | 5.0 | 97.7 | 6.1 | 1.17 | · | · | ·
COc1ccc(C2=NN(Cc3c(F)cccc3Cl)C(=O)CC2)cc1 | 8.8 | 100.0 | 8.5 | 90.1 | 29.8 | 0.82 | · | · | ·
Cc1ccc(N=c2c([N+](=O)[O-])nn(-c3ccc4c(c3)OCCO4)n2O)c(Cl)c1 | 30.4 | 62.0 | 48.8* | 70.8 | 14.3 | 0.7 | -14.8 | 0.0 | -60.7
CC(=O)c1c(C)[nH]c(C(=O)CSc2nc3ccccc3n2C)c1C | 12.5 | 62.2 | 50.3* | 88.7 | 2.7 | 0.87 | 41.5 | -1.3 | 8.0
COc1ccc(-c2nc3ccccc3[nH]2)cc1 | 14.8 | 49.8 | 59.7* | 86.4 | 184.7* | 4.98* | 37.3 | 1.7 | -45.3
SMILES | STAT1 blocker | STAT3 activator | STAT3 inh-1 | STAT1 act | APP 5'UTR act | NF-kB expr up | STAT3 inh-2 | NFkB inh 2 | STAT1 inh 2
COc1ccc(Nc2oc(COc3ccc(Cl)cc3)nc2C#N)cc1 | 2.4 | 64.0 | 47.2* | 97.8 | 3.6 | 0.84 | 30.6 | 0.2 | 8.2
C/C(N)=C(/C#N)C(=O)CSc1nnc(-c2ccc3c(c2)OCO3)o1 | -36.8 | 62.6 | 48.0* | 133.8* | 99.7 | 6.9* | 18.4 | -9.0 | -96.9
Brc1ccc(-c2cn3nc4c(nc3n2)CCCC4)cc1 | 29.7 | 37.5 | 76.6* | 72.5 | 185.5* | 2.87 | 25.0 | -38.0 | -118.6
Cc1oc(-c2ccccc2)nc1CC(=O)O | -0.5 | 101.3 | -1.7 | 98.7 | 0.6 | 1.17 | · | · | ·
CC(=O)Nc1ccc(SCC(=O)c2cc(C)n(-c3ccccc3F)c2C)cc1 | -50.7 | 54.6 | 53.6* | 145.1* | 78.1 | 0.51 | 22.4 | -40.0 | -114.7
Cc1ccccc1-n1cnc2cc(NCc3cccs3)ccc21 | -3.4 | 107.7 | -6.0 | 103.0 | 12.3 | 1.38 | · | · | ·
N#Cc1c(NC(=O)c2ccccc2)sc2c1CCCCC2 | -20.0 | 57.5 | 52.5* | 136.2* | 198.2* | 3.8* | 5.0 | -25.3 | -146.9
Cc1cccc(N2CCN(CC(O)COCc3cccs3)CC2)c1C (stereo not given) | 8.7 | 98.5 | 0.3 | 92.1 | -4.8 | 1.15 | · | · | ·
COc1ccc(NC(=O)c2ccccc2[N+](=O)[O-])cc1 | -6.2 | 96.0 | 7.6 | 105.6 | 9.1 | 1.23 | · | · | ·
CC(=O)c1cccc(CN2CCN(CC(C)C)C(CCO)C2)c1 (stereo not given) | 2.3 | 97.5 | 8.4 | 95.9 | -0.8 | 1.07 | · | · | ·
NC(=O)CSc1nnc(-c2ccc3c(c2)OCO3)o1 | -14.1 | 92.9 | 8.7 | 113.3 | 94.3 | 2.42 | · | · | ·

Screening results deposited in PubChem by several laboratories.
